# NPY-Y1 PAM-ag: human NPY-Y1 potentiation or agonism, primary screen. NPY-Y1 expressing cells, potentiator/agonist activation. activation, % at 3.6 µM. 220,000 compounds, 0.37% hits; in the data active means activation above about 33%, passing the limit was not always enough;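 further: cells stimulated with NPY at EC10 then isoproterenol at EC100; 0% = low agonist plus stimulus and 100% = saturating agonist plus stimulus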
# NPY Y1 blocker: blocks the human neuropeptide Y Y1 receptor; inhibition, % at 3.6 µM; P25929; 200,000 compounds, 1% hits; AID 1040; HEK293-CNG Y1 cells, membrane potential fluorescence; NPY at EC95, then isoproterenol;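 active means inhibition above the campaign mean inhibition of all tested compounds plus 3 SD, cut at about 20% in these data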;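 further: 0% = DMSO wells given NPY plus isoproterenol and 100% = isoproterenol alone without NPY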
#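 Test system – HEK293 Y1/CNG channel cell line · Also added – NPY agonist 25 nM, then isoproterenol 1 µM plus Ro 20-1724 25 µM · Compound dosing – one concentration, 3.6 µM, in 0.4% DMSO · Schedule – compound incubation 1 h at room temperature, readout 45 min post-stimulation · Technique – fluorescence, membrane potential probe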
# NPY-Y2 PAM-ag: potentiators or agonists of human neuropeptide Y receptor Y2. P49146. cells expressing NPY-Y2, potentiator/agonist read-out. activation, % at 3.6 µM. 220,000 compounds, 0.45% hits. AID 1359; in the data active means activation above about 27%;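 further: cells stimulated with NPY near EC25 plus isoproterenol at EC100; 0% = vehicle plus submaximal agonist and 100% = vehicle plus saturating agonist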
# Target sequence (P49146 whole entry, looked up): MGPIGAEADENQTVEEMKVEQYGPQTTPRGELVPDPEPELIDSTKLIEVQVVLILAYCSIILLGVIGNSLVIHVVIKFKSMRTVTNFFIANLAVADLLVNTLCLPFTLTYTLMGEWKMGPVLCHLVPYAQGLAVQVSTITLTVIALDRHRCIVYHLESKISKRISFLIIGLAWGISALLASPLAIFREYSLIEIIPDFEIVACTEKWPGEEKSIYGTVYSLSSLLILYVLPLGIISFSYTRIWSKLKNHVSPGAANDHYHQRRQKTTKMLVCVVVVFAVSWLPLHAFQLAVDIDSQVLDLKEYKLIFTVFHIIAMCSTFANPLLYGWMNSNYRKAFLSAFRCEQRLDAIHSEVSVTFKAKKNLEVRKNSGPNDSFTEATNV
# EP2 modulator: modulates human prostaglandin E2 receptor EP2 signaling. P43116. AID 940. EP2-expressing cells, cAMP HTRF FRET, PGE2 co-stimulation. 260,000 compounds, 0.83% hits. induction, % at 25 µM;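 active means compounds whose cAMP rise, as percent of the full-agonist control response, exceeds 60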;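 further: rat C6 glioma line stably carrying human EP2 under a CMV promoter; the protocol text gives 20 µM as final concentration; 100% = response of wells given 1 µM PGE2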
# NPY Y2 blocker: antagonists of human neuropeptide Y receptor Y2; inhibition, % at 2.7 µM; AID 793; P49146; NPY-Y2 expressing cells, antagonist mode; 140,000 compounds, 0.99% hits; in the data active means inhibition above about 17%;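 further: 0% = vehicle with agonist challenge and 100% = reference antagonist with challenge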
# EP2 antag: inhibitors of human EP2 prostaglandin E2 receptor | P43116 | C6 glioma cells expressing human EP2, cAMP TR-FRET; cells stimulated with saturating PGE2 | inhibition, % at 25 µM | 260,000 compounds, 0.52% hits | AID 1422;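 active means percent inhibition above 40 after rounding to a whole number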;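 further: rat C6 glioma host cells with rolipram phosphodiesterase inhibitor present; the protocol text gives 20 µM as final concentration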
# NPY-Y1 antag ct: antagonizes human NPY-Y1, counter-screen to NPY-Y2 antagonists; 710 compounds, 19% hits; shares compounds with NPY Y2 blocker; inhibition, % at 3.6 µM; cell-based NPY-Y1 antagonism counterscreen; in the data active means inhibition above about 20%;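 further: cells challenged with NPY then isoproterenol with cAMP sensed through a CNG channel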
# NPY-Y2 ant conf: confirmation of human neuropeptide Y receptor Y2 antagonists; HEK293 NPY-Y2 CNG channel, membrane potential fluorescence; shares compounds with NPY Y2 blocker; 710 compounds, 32% hits; inhibition, % at 2.8 µM;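 active means mean inhibition of triplicate wells above the hit cutoff set in the primary screen, cut at about 17% in these data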;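 further: 0% = DMSO with NPY challenge and 100% = BIIE0246 high control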
# Numbers without * were called inactive; nt = no result shown; ! = not active in a repeat. Hits are enriched below; roughly 2.8% of the tested compounds scored in any of these assays.
SMILES,NPY-Y1 PAM-ag,NPY Y1 blocker,NPY-Y2 PAM-ag,EP2 modulator,NPY Y2 blocker,EP2 antag,NPY-Y1 antag ct,NPY-Y2 ant conf
O=C(COc1ccccc1CNCc1ccccc1)Nc1ccccc1,-36,19,-31,-20,21*,8,14,25*
Cc1ccc(C2C(C#N)=C(N)Oc3n[nH]c(C(C)(C)C)c32)o1 (centres undefined),nt,nt,nt,-28,nt,7,nt,nt
COCc1nc2ccccc2n1Cc1ccc(C)cc1,nt,nt,nt,11,nt,12,nt,nt
Cc1ccc(C(C(=O)NC2CCCC2)N(C(=O)Cc2cccs2)c2ccc(C)c(C)c2)o1 (centres undefined),-26,18,-7,33,24*,3,14,9
CCOC(=O)c1ccccc1NC(=O)Cn1c(-c2nonc2N)nc2ccccc21,-20,18,-24,20,35*,16,23*,30*
CN1CCN(CCCCC(=O)c2ccccc2)CC1,6,4,-10,14,2,14,nt,nt
CCOc1cc(CCC(=O)N2CCN(c3cc(C)nc(C(C)C)n3)CC2)on1,nt,nt,nt,12,nt,4,nt,nt
Cc1cccc(NC(=S)N(CCN(C)C)Cc2cc3cc(C)cc(C)c3[nH]c2=O)c1,-8,17,5,-34,19*,8,14,27*
CCCN1C(=O)NC2(O)C(=O)c3ccccc3C12O (centres undefined),-11,6,11,21,-3,8,nt,nt
O=C(NC(=O)N1CCCc2ccccc21)c1ccccc1,-3,1,8,21,nt,6,nt,nt
c1ccc(CSc2nnc(-c3cccs3)n2Cc2ccco2)cc1,6,15,8,17,19*,2,11,10
O=C(CSc1nnc(Cc2cccs2)n1Cc1ccco1)Nc1ccc(Br)cc1,10,3,-10,22,9,7,nt,nt
CN(CC(=O)N1CCCCC1)S(=O)(=O)c1cc(Cl)ccc1Cl,nt,nt,nt,-39,nt,8,nt,nt
CCc1c(C)sc2ncn(C3CCN(CCC(N)=O)CC3)c(=O)c12,nt,nt,nt,-214,nt,5,nt,nt
COCCCn1c(=N)c(C(=O)NCc2ccc3c(c2)OCO3)cc2c(=O)n3ccccc3nc21,7,17,-9,-8,20*,4,14,9
O=[N+]([O-])c1ccc(-c2csc3[n+]2CCS3)cc1,-10,20,-11,13,23*,17,5,4
Cn1ncc(SCc2ccccc2)c(Cl)c1=O,2,nt,2,-31,nt,6,nt,nt
Cc1ccc(C(C(=O)NCc2ccco2)N(CCc2ccccc2)C(=O)Cn2nnc3ccccc32)o1 (centres undefined),2,19,0,10,32*,16,20*,11
O=C(Nc1cccc(S(=O)(=O)N2CCCCC2)c1)c1ccc2ccccc2n1,-9,9,-9,-31,20*,7,10,13
COc1ccccc1/C=C/CN1CCC(NC(C)=O)(c2ccccc2F)CC1,nt,nt,nt,-37,nt,4,nt,nt
O=S(=O)(O)c1cc(N=[N+]([O-])c2cc(S(=O)(=O)O)c3ccccc3c2)cc2ccccc12,nt,nt,nt,26,nt,35,nt,nt
Cc1cc(Cl)c(OCCCNCc2ccccc2)c(Br)c1,-50,14,-14,-27,18*,7,17,23*
COc1ccc(S(=O)(=O)N2CCC(CN3C(=O)c4cccc5cccc(c45)C3=O)CC2)cc1,-48,6,-5,5,23*,9,8,15
Cc1nc2c(C(=O)Nc3ccccc3)snc2c(=O)[nH]1,nt,nt,nt,-18,nt,19,nt,nt
Cc1ccc(S(=O)(=O)N(CC(=O)Nc2ccccc2-c2ccccc2)c2ccc(C)cc2C)cc1,-22,0,-2,17,-2,2,nt,nt
SMILES,NPY-Y1 PAM-ag,NPY Y1 blocker,NPY-Y2 PAM-ag,EP2 modulator,NPY Y2 blocker,EP2 antag,NPY-Y1 antag ct,NPY-Y2 ant conf
Cc1ccc2[nH]c(=O)c(CN(Cc3ccco3)C(=S)NCCCN(C)C)cc2c1,nt,nt,nt,-56,nt,4,nt,nt
Cc1ccc(-c2nc(=S)c3c(n2Cc2ccco2)CC(C)(C)OC3)cc1,-12,17,1,46,18*,3,21*,8
O=C(CC12CC3CC(CC(C3)C1)C2)N1CCC(O)(c2ccccn2)CC1,nt,nt,nt,-32,nt,nt,nt,nt
c1ccc2c(N3CCCCC3)nc(N3CCCCC3)nc2c1,-7,0,-16,-56,23*,nt,5,1
COc1ccc2cc3cc(C(=O)NCCN4CCN(c5ccccc5F)CC4)oc3nc2c1,-4,5,-15,-55,5,nt,nt,nt
CCOc1nc(SCCOc2ccc(C)cc2)nc(N(C)C)n1,-48,12,-14,38,11,12,nt,nt
Oc1c(Cl)cc(-c2nc3cnccn3c2NCC2CCCO2)cc1Cl (centres undefined),nt,nt,nt,-23,nt,1,nt,nt
Cc1n[nH]c(=S)n1/N=C/c1ccccc1OCc1ccc(Cl)cc1Cl,-16,-1,-11,1,17*,6,27*,54*
COc1ccc(C(=O)NC(=S)Nc2ccc(NC(=O)c3ccco3)cc2)cc1[N+](=O)[O-],8,2,10,29,19*,8,52*,88*
OC(CCN1CCCCC1)(c1ccccc1)C1CCCCC1 (centres undefined),-34,13,1,3,20*,10,6,12
N#Cc1nc(COc2ccc(Cl)cc2)oc1N1CCCCCC1,-42,12,-19,-10,17*,9,19,18*
O=C(NC12CC3CC(CC(C3)C1)C2)C1CCCN1S(=O)(=O)c1ccc(Cl)cc1 (centres undefined),nt,nt,nt,-2,nt,9,nt,nt
COc1ccccc1OCC(O)Cn1c(=N)n(CCN2CCCCC2)c2ccccc21 (centres undefined),-53,17,-7,-20,45*,9,31*,39*
COc1cc(C(=O)NC(=S)Nc2ccccn2)cc(OC)c1OC,nt,nt,nt,-75,nt,7,nt,nt
CN1CCN(S(=O)(=O)c2cccc(C(=O)N(c3ccccn3)C3CCCCC3)c2)CC1,16,-3,-7,-2,0,11,nt,nt
O=C(NC1(c2ccc(F)cc2)CCCC1)c1ccc(N2CCCCS2(=O)=O)cc1,nt,nt,nt,-8,nt,3,nt,nt
Nn1c(CSc2nc3ccccc3o2)nnc1CSc1nc2ccccc2o1,-65,17,-39,-17,17*,10,13,15

# Screening results deposited in PubChem by several laboratories.
